# Laboratory results taken from ChEMBL document CHEMBL3860039, “Structure-Activity Relationship and Signaling of New Chimeric CXCR4 Agonists” (J Med Chem, 2016).
# Tests used:
# Format in all cases: cell-based
# [1] = target: T1, C-X-C chemokine receptor type 4 (Homo sapiens, UniProt P61073); assay: Agonist activity at HA-tagged human CXCR4 receptor expressed in HEK293 cells co-transfected with Galphai1-91-RlucII, Gbeta1, and GFP10-G-gamma1 incubated for 7 mins by Galpha1 protein activation-based BRET assay
# In short: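 HEK293 cells (3 × 10^6 per 100 mm dish) co-transfected via polyethylenimine with HA-hCXCR4 plus Gαi1-91-RlucII, Gβ1, GFP10-Gγ1; replated at 24 h, 100 000 cells/well. At 48 h, washed in HBSS/0.1% BSA, exposed to ligand 10−12 to 10−5 M for 7 min, then coelenterazine-400A 5 μM final; BRET2 515/400 nm ratio. EC50 (Gαi dissociation) and Emax from three experiments in triplicate.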
# [2] = target: T1, C-X-C chemokine receptor type 4; assay: Agonist activity at CXCR4 in human REH cells assessed as induction of chemotaxis incubated for 3 hrs by transwell migration assay
# In short: (§1)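 REH acute lymphoblastic B-cell leukaemia cells washed in RPMI; 100 000 cells in RPMI + 0.2% BSA seeded on top of 5 μm pore polycarbonate transwell, peptide dilutions in same medium in bottom chamber; 3 h, 37 °C, 5% CO2. Migrated cells in lower chamber counted by automated counter, expressed as % of seeded cells; peak = concentration giving maximal migration. Three experiments in triplicate.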
# [3] = target: T1, C-X-C chemokine receptor type 4; assay: Agonist activity at CXCR4 in human REH cells assessed as optimal concentration causing maximum induction of chemotaxis incubated for 3 hrs by transwell migration assay; in short: as §1
# [4] = target: T1, C-X-C chemokine receptor type 4; assay: Displacement of [125I]-CXCL12 from HA-tagged human recombinant CXCR4 expressed in HEK293 cells incubated for 1 hr by gamma-radiation counting analysis
# T1 sequence (P61073 whole entry): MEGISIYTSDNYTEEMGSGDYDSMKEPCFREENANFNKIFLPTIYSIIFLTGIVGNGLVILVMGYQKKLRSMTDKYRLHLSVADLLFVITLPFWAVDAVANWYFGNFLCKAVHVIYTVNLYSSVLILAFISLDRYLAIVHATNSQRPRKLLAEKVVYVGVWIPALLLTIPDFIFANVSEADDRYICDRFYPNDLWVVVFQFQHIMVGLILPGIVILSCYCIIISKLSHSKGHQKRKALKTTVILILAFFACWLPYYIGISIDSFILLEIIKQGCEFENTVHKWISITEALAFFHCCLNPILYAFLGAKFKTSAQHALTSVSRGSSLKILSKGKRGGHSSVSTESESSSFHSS
SMILES,EC50 [1] [nM],Emax [1] [%],%max [2] [%],Activity [3] [nM],IC50 [4] [nM]
CC(C)C[C@H](NC(=O)[C@H](CO)NC(=O)[C@H](Cc1ccc(C(=O)c2ccccc2)cc1)NC(=O)[C@@H]1CCCN1C(=O)[C@@H](N)CCCCN)C(=O)N[C@@H](CO)C(=O)N[C@@H](Cc1ccc(O)cc1)C(=O)N[C@@H](CCCNC(=N)N)C(=O)N[C@@H](CO)C(=O)N[C@@H](C)C(=O)NCCCC[C@H](NC(=O)[C@@H]1CSSC[C@H](NC(=O)[C@H](Cc2ccc3ccccc3c2)NC(=O)[C@H](CCCNC(=N)N)NC(=O)[C@@H](N)CCCNC(=N)N)C(=O)N[C@@H](Cc2ccc(O)cc2)C(=O)N[C@@H](CCCNC(=N)N)C(=O)N[C@@H](CCCCN)C(=O)N[C@H](CCCCN)C(=O)N2CCC[C@H]2C(=O)N[C@@H](Cc2ccc(O)cc2)C(=O)N[C@@H](CCCNC(=N)N)C(=O)N[C@@H](CCCNC(=N)N)C(=O)N1)C(=O)O,52,75,72,10,59
CC(C)C[C@H](NC(=O)[C@H](CO)NC(=O)[C@@H](NC(=O)[C@@H]1CCCN1C(=O)[C@@H](N)CCCCN)C(C)C)C(=O)N[C@@H](CO)C(=O)N[C@@H](Cc1ccc(O)cc1)C(=O)N[C@@H](C)C(=O)N[C@@H](CO)C(=O)N[C@@H](C)C(=O)NCCCC[C@H](NC(=O)[C@@H]1CSSC[C@H](NC(=O)[C@H](Cc2ccc3ccccc3c2)NC(=O)[C@H](CCCNC(=N)N)NC(=O)[C@@H](N)CCCNC(=N)N)C(=O)N[C@@H](Cc2ccc(O)cc2)C(=O)N[C@@H](CCCNC(=N)N)C(=O)N[C@@H](CCCCN)C(=O)N[C@H](CCCCN)C(=O)N2CCC[C@H]2C(=O)N[C@@H](Cc2ccc(O)cc2)C(=O)N[C@@H](CCCNC(=N)N)C(=O)N[C@@H](CCCNC(=N)N)C(=O)N1)C(=O)O,40,25,16,10000,300
CC(C)C[C@H](NC(=O)[C@H](CO)NC(=O)[C@H](C/C=C/c1ccccc1)NC(=O)[C@@H]1CCCN1C(=O)[C@@H](N)CCCCN)C(=O)N[C@@H](CO)C(=O)N[C@@H](Cc1ccc(O)cc1)C(=O)N[C@@H](CCCNC(=N)N)C(=O)N[C@@H](CO)C(=O)N[C@@H](C)C(=O)NCCCC[C@H](NC(=O)[C@@H]1CSSC[C@H](NC(=O)[C@H](Cc2ccc3ccccc3c2)NC(=O)[C@H](CCCNC(=N)N)NC(=O)[C@@H](N)CCCNC(=N)N)C(=O)N[C@@H](Cc2ccc(O)cc2)C(=O)N[C@@H](CCCNC(=N)N)C(=O)N[C@@H](CCCCN)C(=O)N[C@H](CCCCN)C(=O)N2CCC[C@H]2C(=O)N[C@@H](Cc2ccc(O)cc2)C(=O)N[C@@H](CCCNC(=N)N)C(=O)N[C@@H](CCCNC(=N)N)C(=O)N1)C(=O)O,50,70,70,10,31
CC(C)C[C@H](NC(=O)[C@H](C)NC(=O)[C@@H](NC(=O)[C@@H]1CCCN1C(=O)[C@@H](N)CCCCN)C(C)C)C(=O)N[C@@H](CO)C(=O)N[C@@H](Cc1ccc(O)cc1)C(=O)N[C@@H](CCCNC(=N)N)C(=O)N[C@@H](CO)C(=O)N[C@@H](C)C(=O)NCCCC[C@H](NC(=O)[C@@H]1CSSC[C@H](NC(=O)[C@H](Cc2ccc3ccccc3c2)NC(=O)[C@H](CCCNC(=N)N)NC(=O)[C@@H](N)CCCNC(=N)N)C(=O)N[C@@H](Cc2ccc(O)cc2)C(=O)N[C@@H](CCCNC(=N)N)C(=O)N[C@@H](CCCCN)C(=O)N[C@H](CCCCN)C(=O)N2CCC[C@H]2C(=O)N[C@@H](Cc2ccc(O)cc2)C(=O)N[C@@H](CCCNC(=N)N)C(=O)N[C@@H](CCCNC(=N)N)C(=O)N1)C(=O)O,56,81,50,10,25
CC(C)C[C@H](NC(=O)[C@H](CO)NC(=O)[C@H](C)NC(=O)[C@@H]1CCCN1C(=O)[C@@H](N)CCCCN)C(=O)N[C@@H](CO)C(=O)N[C@@H](Cc1ccc(O)cc1)C(=O)N[C@@H](CCCNC(=N)N)C(=O)N[C@@H](CO)C(=O)N[C@@H](C)C(=O)NCCCC[C@H](NC(=O)[C@@H]1CSSC[C@H](NC(=O)[C@H](Cc2ccc3ccccc3c2)NC(=O)[C@H](CCCNC(=N)N)NC(=O)[C@@H](N)CCCNC(=N)N)C(=O)N[C@@H](Cc2ccc(O)cc2)C(=O)N[C@@H](CCCNC(=N)N)C(=O)N[C@@H](CCCCN)C(=O)N[C@H](CCCCN)C(=O)N2CCC[C@H]2C(=O)N[C@@H](Cc2ccc(O)cc2)C(=O)N[C@@H](CCCNC(=N)N)C(=O)N[C@@H](CCCNC(=N)N)C(=O)N1)C(=O)O,92,50,30,10,56
CC(C)C[C@H](NC(=O)[C@H](CO)NC(=O)[C@@H](NC(=O)[C@@H]1CCCN1C(=O)[C@@H](N)CCCCN)C(C)C)C(=O)N[C@@H](CO)C(=O)N[C@@H](Cc1ccc([N+](=O)[O-])cc1)C(=O)N[C@@H](CCCNC(=N)N)C(=O)N[C@@H](CO)C(=O)N[C@@H](C)C(=O)NCCCC[C@H](NC(=O)[C@@H]1CSSC[C@H](NC(=O)[C@H](Cc2ccc3ccccc3c2)NC(=O)[C@H](CCCNC(=N)N)NC(=O)[C@@H](N)CCCNC(=N)N)C(=O)N[C@@H](Cc2ccc(O)cc2)C(=O)N[C@@H](CCCNC(=N)N)C(=O)N[C@@H](CCCCN)C(=O)N[C@H](CCCCN)C(=O)N2CCC[C@H]2C(=O)N[C@@H](Cc2ccc(O)cc2)C(=O)N[C@@H](CCCNC(=N)N)C(=O)N[C@@H](CCCNC(=N)N)C(=O)N1)C(=O)O,62,73,48,10,109
CC(C)C[C@H](NC(=O)[C@H](CO)NC(=O)[C@@H](NC(=O)[C@@H]1CCCN1C(=O)[C@@H](N)CCCCN)C(C)C)C(=O)N[C@@H](CO)C(=O)N[C@@H](Cc1ccc(F)cc1)C(=O)N[C@@H](CCCNC(=N)N)C(=O)N[C@@H](CO)C(=O)N[C@@H](C)C(=O)NCCCC[C@H](NC(=O)[C@@H]1CSSC[C@H](NC(=O)[C@H](Cc2ccc3ccccc3c2)NC(=O)[C@H](CCCNC(=N)N)NC(=O)[C@@H](N)CCCNC(=N)N)C(=O)N[C@@H](Cc2ccc(O)cc2)C(=O)N[C@@H](CCCNC(=N)N)C(=O)N[C@@H](CCCCN)C(=O)N[C@H](CCCCN)C(=O)N2CCC[C@H]2C(=O)N[C@@H](Cc2ccc(O)cc2)C(=O)N[C@@H](CCCNC(=N)N)C(=O)N[C@@H](CCCNC(=N)N)C(=O)N1)C(=O)O,83,60,43,10,78
CC(C)C[C@H](NC(=O)[C@H](CO)NC(=O)[C@H](Cc1ccc2ccccc2c1)NC(=O)[C@@H]1CCCN1C(=O)[C@@H](N)CCCCN)C(=O)N[C@@H](CO)C(=O)N[C@@H](Cc1ccc(O)cc1)C(=O)N[C@@H](CCCNC(=N)N)C(=O)N[C@@H](CO)C(=O)N[C@@H](C)C(=O)NCCCC[C@H](NC(=O)[C@@H]1CSSC[C@H](NC(=O)[C@H](Cc2ccc3ccccc3c2)NC(=O)[C@H](CCCNC(=N)N)NC(=O)[C@@H](N)CCCNC(=N)N)C(=O)N[C@@H](Cc2ccc(O)cc2)C(=O)N[C@@H](CCCNC(=N)N)C(=O)N[C@@H](CCCCN)C(=O)N[C@H](CCCCN)C(=O)N2CCC[C@H]2C(=O)N[C@@H](Cc2ccc(O)cc2)C(=O)N[C@@H](CCCNC(=N)N)C(=O)N[C@@H](CCCNC(=N)N)C(=O)N1)C(=O)O,152,43,47,10,64
CC(C)C[C@H](NC(=O)[C@H](CO)NC(=O)[C@@H](NC(=O)[C@@H]1CCCN1C(=O)[C@@H](N)CCCCN)C(C)C)C(=O)N[C@@H](C)C(=O)N[C@@H](Cc1ccc(O)cc1)C(=O)N[C@@H](CCCNC(=N)N)C(=O)N[C@@H](CO)C(=O)N[C@@H](C)C(=O)NCCCC[C@H](NC(=O)[C@@H]1CSSC[C@H](NC(=O)[C@H](Cc2ccc3ccccc3c2)NC(=O)[C@H](CCCNC(=N)N)NC(=O)[C@@H](N)CCCNC(=N)N)C(=O)N[C@@H](Cc2ccc(O)cc2)C(=O)N[C@@H](CCCNC(=N)N)C(=O)N[C@@H](CCCCN)C(=O)N[C@H](CCCCN)C(=O)N2CCC[C@H]2C(=O)N[C@@H](Cc2ccc(O)cc2)C(=O)N[C@@H](CCCNC(=N)N)C(=O)N[C@@H](CCCNC(=N)N)C(=O)N1)C(=O)O,144,19,11.4,10000,368
CC(C)C[C@H](NC(=O)[C@H](CO)NC(=O)[C@H](Cc1ccc2cc3ccccc3cc2c1)NC(=O)[C@@H]1CCCN1C(=O)[C@@H](N)CCCCN)C(=O)N[C@@H](CO)C(=O)N[C@@H](Cc1ccc(O)cc1)C(=O)N[C@@H](CCCNC(=N)N)C(=O)N[C@@H](CO)C(=O)N[C@@H](C)C(=O)NCCCC[C@H](NC(=O)[C@@H]1CSSC[C@H](NC(=O)[C@H](Cc2ccc3ccccc3c2)NC(=O)[C@H](CCCNC(=N)N)NC(=O)[C@@H](N)CCCNC(=N)N)C(=O)N[C@@H](Cc2ccc(O)cc2)C(=O)N[C@@H](CCCNC(=N)N)C(=O)N[C@@H](CCCCN)C(=O)N[C@H](CCCCN)C(=O)N2CCC[C@H]2C(=O)N[C@@H](Cc2ccc(O)cc2)C(=O)N[C@@H](CCCNC(=N)N)C(=O)N[C@@H](CCCNC(=N)N)C(=O)N1)C(=O)O,81,68,75,10,48
